A short description of data set [1]: Cmax in Sprague-Dawley rat at 10 mg/kg, po administered via gavage by LC-MS analysis. The data set is classed as ADME, organism-based. On the set-up: route oral, dose 10 mg/kg. The settings on record: in vivo.
Data set [2] is described as follows: Metabolic stability in monkey liver microsomes assessed as parent compound remaining at 1 uM measured after 60 mins in presence of NADPH by HPLC-MS/MS analysis. To be noted: rhesus monkey, read-out: Stabilty. The data set is classed as ADME, Macaca mulatta, Microsome. The procedure, abridged:
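Compound at 1 μM incubated with 0.5 mg/mL liver microsomes and 1 mM NADPH. Samples taken at 0, 10, 15, 30, 45 and 60 min and quenched with acetonitrile. After centrifugation, supernatant analysed by HPLC-MS/MS, with percent parent remaining relative to the 0 min area.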
A general note: Liver microsomes are a subcellular fraction often used to study metabolism.

The target of data set [3] is Fibroblast growth factor receptor 3 (Homo sapiens, UniProt P22607). Nature of the data set: Inhibition of human recombinant FGFR3 (447 to 761 residues) using poly(Glu,Tyr)4:1 as substrate incubated for 40 mins in presence of [gamma33P-ATP] by radiometric scintillation counting analysis. The procedure, abridged:
(§1)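 Radiometric kinase assay run as an external profiling service, with ATP at the Km of each kinase. IC50 values are means of two independent experiments.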

A short description of data set [4]: Inhibition of human recombinant EPHB2 A848S/K918E mutant (560 to end residues) using poly(Glu,Tyr)4:1 as substrate incubated for 40 mins in presence of [gamma33P-ATP] by radiometric scintillation counting analysis. The procedure, abridged: as §1
In data set [5] the target is Mitogen-activated protein kinase 1 (Homo sapiens, UniProt P28482). Nature of the data set: Inhibition of human full length recombinant ERK2 using myelin basic protein as substrate incubated for 40 mins in presence of [gamma33P-ATP] by radiometric scintillation counting analysis.
The subject of another data set is BT-474. Nature of the data set: Antiproliferative activity against human BT-474 cells assessed as reduction in cell viability incubated for 72 hrs by MTT assay. The data set is classed as functional, cell-based. The settings on record: BT-474, 72 h. The procedure, abridged:
(§2)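 MTT viability assay. ATCC cell lines were grown in designated medium with 10% FBS at 37 °C, 5% CO2. Cells seeded at 1500−30000 per well and incubated 24 h, then exposed to compound (0−10 μg/mL) for 72 h. MTT added for 2−4 h. Formazan dissolved in DMSO (adherent) or acidified SDS overnight (suspension), absorbance read at 570 nm. Triplicates; IC50 calculated.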
Background: Tetrazolium dyes change colour on reduction, which living cells bring about.

Another data set deals with L929. Nature of the data set: Cytotoxicity against mouse L929 cells assessed as reduction in cell viability incubated for 72 hrs by MTT assay. The data set is classed as cell-based. To be noted: L929, 72 h. In a few lines:
as §2

The subject of a further data set is L02. Briefly: Cytotoxicity against human L02 cells assessed as reduction in cell viability incubated for 72 hrs by MTT assay. The data set is classed as cell-based. The settings on record: L02, 72 h. In a few lines:
as §2

For data set [6], the system named is MDA-MB-231. Briefly: Induction of apoptosis in human MDA-MB-231 cells assessed as live cells at 0.03 uM incubated for 24 hrs by annexin V-FITC and propidium iodide staining based flow cytometry analysis (reference value: 96.95 %). In kind it is functional. For orientation: In flow cytometry, cells or beads pass a laser one at a time.
For data set [7], the system named is MDA-MB-231. Briefly: Induction of apoptosis in human MDA-MB-231 cells assessed as early apoptotic cells at 0.03 uM incubated for 24 hrs by annexin V-FITC and propidium iodide staining based flow cytometry analysis (reference value: 2 %). The data set is classed as functional.
Data set [8] has as its system MDA-MB-231. Nature of the data set: Induction of apoptosis in human MDA-MB-231 cells assessed as live cells at 0.1 uM incubated for 24 hrs by annexin V-FITC and propidium iodide staining based flow cytometry analysis (reference value: 96.95 %). In kind it is functional.
Data set [9] deals with Proto-oncogene tyrosine-protein kinase Src (Homo sapiens) (UniProt P12931). Briefly: Inhibition of Src in human MDA-MB-231 cells assessed as inhibition of FAK phosphorylation at 0.1 to 0.3 uM incubated for 20 hrs by Western blot analysis. The settings on record: dose 0.1-0.3 µM. In kind it is cell-based. The procedure, abridged:
(§3)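 MDA-MB-231 cells treated with a series of concentrations for 20 h at 37 °C. Cells washed with ice-cold saline and lysed in RIPA buffer with protease cocktail. Lysates cleared at 12000 rpm for 10 min at 4 °C and protein quantified by Bradford. Equal protein separated by SDS-PAGE, transferred to PVDF and probed with antibodies.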

Data set [10] has as its system MDA-MB-231. Briefly: Inhibition of ERK phosphorylation in human MDA-MB-231 cells at 0.01 to 0.3 uM incubated for 20 hrs by Western blot analysis. The data set is classed as cell-based. The settings on record: dose 0.01-0.3 µM. The procedure, abridged:
as §3

Data set [11] concerns MDA-MB-231. Briefly: Antitumor activity against human MDA-MB-231 cells xenografted in SCID mouse assessed as tumor growth inhibition administered orally once daily for 21 days and measured every 3 days. The data set is classed as functional. The settings on record: dose 10-40 mg/kg/day, time 21.0 day. In a few lines: (§4)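 SCID mice (5−6 weeks) injected subcutaneously with 100 μL of cells at 5 × 10^7/mL. At 150−200 mm3 mice randomized, 6 per group. Oral compounds given in water with 25% PEG400 plus 5% DMSO; paclitaxel given 10 mg/kg/week iv. Tumor volume a×b²/2 and body weight measured every 3 days. Inhibition rate (c−d)/c×100% against vehicle control.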

Data set [12] deals with MDA-MB-435. Briefly: Antitumor activity against human MDA-MB-435 cells xenografted in SCID mouse assessed as tumor growth inhibition administered orally once daily for 21 days and measured every 3 days. The data set is classed as functional. The settings on record: dose 10-40 mg/kg/day, time 21.0 day. The procedure, abridged: as §4
The test system of data set [13] is MDA-MB-435. Briefly: Antitumor activity against human MDA-MB-435 cells xenografted in SCID mouse assessed as tumor growth inhibition at 40 mg/kg, po QD for 21 days and measured every 3 days. The settings on record: MDA-MB-435, po, 504 h, time 21 day. In kind it is functional. The procedure, abridged:
as §4

The species named for a further data set is Danio rerio. Briefly: Antiangiogenesis activity in EGFP-labelled zebrafish embryo assessed as reduction in formation of major cranial vessel at 1.25 to 5 uM incubated for overnight by fluorescence microscopic analysis. In kind it is functional, organism-based. To be noted: dose 1.25-5 µM. The procedure, abridged: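 Transgenic FLK:EGFP zebrafish kept at 28 °C, pH 7.2−7.4, 14 h light/10 h dark. Embryos at 30 hpf incubated overnight with compound at 1.25, 2.5 or 5 μM beside a blank control. Fish anaesthetized, then vessels imaged by fluorescence microscopy.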

Data set [14] can be described thus: Acute toxicity in female Sprague-Dawley rat assessed as increase of body weight at 200 mg/kg, po administered as single dose and monitored every 3 days. The data set is classed as organism-based. To be noted: in vivo, 72 h. The procedure, abridged: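 Sprague-Dawley rats (n = 3) received a single oral dose of 200 mg/kg in sterile water with 25% (v/v) PEG400 plus 5% DMSO. Behaviour and side effects were monitored daily, and average body weight was measured every 3 days.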

The nature of data set [15]: Acute toxicity in Sprague-Dawley rat assessed as histopathological changes in liver at 100 mg/kg, po administered as single dose measured after 24 hrs by H and E staining based light microscope analysis. The settings on record: in vivo. The data set is classed as organism-based. The procedure, abridged:
(§5)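 Sprague-Dawley rats received a single oral dose of 100 mg/kg in sterile water with 25% (v/v) PEG400 plus 5% DMSO. Organs were examined by histology and immunohistochemistry for pathological changes. Behaviour and side effects were checked daily.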

A short description of data set [16]: Acute toxicity in Sprague-Dawley rat assessed as histopathological changes in spleen at 100 mg/kg, po administered as single dose measured after 24 hrs by H and E staining based light microscope analysis. The settings on record: in vivo. In kind it is organism-based. The procedure, abridged:
as §5

Data set [17] is described as follows: Acute toxicity in Sprague-Dawley rat assessed as histopathological changes in kidney at 100 mg/kg, po administered as single dose measured after 24 hrs by H and E staining based light microscope analysis. In kind it is organism-based. To be noted: in vivo. In a few lines: as §5

Consider 1 compound from ChEMBL document CHEMBL4765233, “From Lead to Drug Candidate: Optimization of 3-(Phenylethynyl)-1H-pyrazolo[3,4-d]pyrimidin-4-amine Derivatives as Agents for the Treatment of Triple Negative Breast Cancer” (J Med Chem, 2016).

Each structure is given as a SMILES string. Calls of active or inactive are those of the source. The calls are words filed in the database; no cut-off is given here.

Mitogen-activated protein kinase 1, sequence (P28482 whole entry): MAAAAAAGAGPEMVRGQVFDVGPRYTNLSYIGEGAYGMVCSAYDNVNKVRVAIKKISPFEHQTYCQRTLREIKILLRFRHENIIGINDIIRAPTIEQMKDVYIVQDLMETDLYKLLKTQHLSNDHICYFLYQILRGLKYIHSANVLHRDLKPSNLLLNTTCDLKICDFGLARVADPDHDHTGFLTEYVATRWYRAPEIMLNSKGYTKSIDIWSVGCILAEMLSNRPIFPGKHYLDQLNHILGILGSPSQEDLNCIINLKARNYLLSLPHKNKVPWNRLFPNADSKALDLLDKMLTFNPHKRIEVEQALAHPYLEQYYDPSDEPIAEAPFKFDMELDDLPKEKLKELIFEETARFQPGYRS
Proto-oncogene tyrosine-protein kinase Src (Homo sapiens), sequence (P12931 2-536 limits assumed): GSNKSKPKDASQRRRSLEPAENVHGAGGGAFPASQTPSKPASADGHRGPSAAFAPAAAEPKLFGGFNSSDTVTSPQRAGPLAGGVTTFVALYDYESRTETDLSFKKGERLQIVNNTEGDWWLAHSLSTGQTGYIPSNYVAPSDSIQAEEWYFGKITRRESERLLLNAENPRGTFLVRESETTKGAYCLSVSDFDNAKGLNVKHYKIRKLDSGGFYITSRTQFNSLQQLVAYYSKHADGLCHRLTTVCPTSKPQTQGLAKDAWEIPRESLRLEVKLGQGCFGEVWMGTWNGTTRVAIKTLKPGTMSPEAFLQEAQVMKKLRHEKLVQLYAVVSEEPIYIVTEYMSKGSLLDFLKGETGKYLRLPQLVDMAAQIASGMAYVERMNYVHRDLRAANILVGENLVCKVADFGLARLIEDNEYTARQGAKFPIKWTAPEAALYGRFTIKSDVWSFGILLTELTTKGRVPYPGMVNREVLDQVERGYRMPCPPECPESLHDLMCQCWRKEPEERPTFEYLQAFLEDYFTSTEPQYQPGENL
Fibroblast growth factor receptor 3, sequence (P22607 whole entry, the tested form may be a part): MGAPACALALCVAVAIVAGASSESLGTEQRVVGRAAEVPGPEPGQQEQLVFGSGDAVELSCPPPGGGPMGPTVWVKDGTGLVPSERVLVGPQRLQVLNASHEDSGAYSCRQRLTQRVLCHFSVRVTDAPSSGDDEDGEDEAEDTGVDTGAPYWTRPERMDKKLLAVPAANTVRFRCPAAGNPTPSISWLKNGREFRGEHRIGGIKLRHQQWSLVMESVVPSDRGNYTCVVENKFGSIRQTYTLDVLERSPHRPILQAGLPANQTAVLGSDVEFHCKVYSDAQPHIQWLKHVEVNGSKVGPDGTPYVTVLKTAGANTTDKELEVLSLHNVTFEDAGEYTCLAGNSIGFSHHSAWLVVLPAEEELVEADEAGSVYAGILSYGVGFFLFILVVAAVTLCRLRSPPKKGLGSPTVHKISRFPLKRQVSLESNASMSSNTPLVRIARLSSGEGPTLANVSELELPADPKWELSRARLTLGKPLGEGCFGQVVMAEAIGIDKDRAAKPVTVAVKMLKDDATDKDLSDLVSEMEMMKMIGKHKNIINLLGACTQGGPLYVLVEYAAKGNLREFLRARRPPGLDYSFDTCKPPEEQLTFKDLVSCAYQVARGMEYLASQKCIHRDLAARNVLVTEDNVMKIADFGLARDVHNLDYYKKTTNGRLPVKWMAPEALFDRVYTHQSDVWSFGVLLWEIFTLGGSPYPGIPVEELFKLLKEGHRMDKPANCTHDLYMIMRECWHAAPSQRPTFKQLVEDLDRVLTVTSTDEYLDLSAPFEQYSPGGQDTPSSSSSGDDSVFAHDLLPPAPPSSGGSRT

As to `Cc1ccc(NC(=O)c2ccc(C)c(C(F)(F)F)c2)cc1C#Cc1nn([C@H]2CC[C@H](O)CC2)c2ncnc(N)c12`, the highest level in data set [1] (Cmax) was 143 ng/mL. Further, in data set [2], the remaining at 1 h, 1 µM was greater than 90%. The IC50 in data set [3] was 0.12 µM; in data set [4] it was 0.033 µM; in [5], greater than 10 µM; in the data set on BT-474 it was greater than 10 µM; in the data set with L929, greater than 10 µM; in the data set on L02, greater than 10 µM. Besides, the Activity was 78.36% in the data set on MDA-MB-231 [6]; 8.02% in the data set with MDA-MB-231 [7]; 67.94% in the data set on MDA-MB-231 [8]; “Dose-dependent effect” with MDA-MB-231 [11]; “Dose-dependent effect” in the data set with MDA-MB-435 [12]; “Non-Toxic” in data set [14]. Moreover, the Activity entry in data set [15], in [16] and in data set [17] was “Non-Toxic” in each case. The inhibition result (in [9]; in the data set on MDA-MB-231 [10]) was “Active” each time. Further, the inhibition in vivo at 40 mg/kg/day with MDA-MB-435 [13] amounted to 100%. Further, in the data set filed under Danio rerio, the outcome was inactive.

In general, Cmax refers to the peak of the concentration-time curve. One may read the IC50 as the concentration that gives 50% inhibition. In general, inhibition in vivo refers to the drop in the measured response relative to a control, in per cent.
